This data set is described as follows: Toxicity liver stage against HepG2, at 10uM. It counts as cell-based. Set-up: test concentration 10 uM, cell line HepG2-A16-CD81EGFP. As to conditions: human, HepG2-A16-CD81EGFP cells; read-out: INHIBITION
In outline: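 Uninfected HepG2-A16-CD81EGFP cells, 3 × 10^3 per well, 1536-well, plated on prespotted compound at 10 μM final, parasite-free screening media added to match infected plates; puromycin 10 μM positive, DMSO 0.5% negative; run in parallel with 48 h PbLuc assay at 37 °C, 5% CO2; viability by CellTiter-Glo luminescence, normalized to controls.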
As to `Cc1ccc2oc([C@H]3CCN(Cc4ccccc4)C3)nc2c1`, the cytotoxicity at 10 µM was -6.75%.
Next, `O=C(NC[C@H]1OC[C@@H](NC2CCOCC2)[C@@H]1O)c1cccs1`: -1.6%; `CCNC(=O)N1C[C@@H]2OCC(=O)N(C(C)C)[C@@H]2C1`: -0.155%.
Then `O=C(O)Cn1ccc(=O)c2cc(Cl)ccc21`, with -17.1%.
Then `COc1ccc(CN2C[C@@H]3CN(CCO)C[C@@H]3C2=O)cc1`, with 9.27%.
Turning to `CN1CCN(C(=O)c2n[nH]c3c2CN(C2CCOC2)CC3)CC1` (stereo unspecified), the cytotoxicity at 10 µM worked out at 1.52%.
For `O=C(c1ccc[nH]1)N1CCOCC2(C1)CN(c1ccccc1)C(=O)CO2` (stereo unspecified), the cytotoxicity at 10 µM was -1.05%.
With `COC(=O)CCC(=O)N1CCC2(CN(Cc3ccccc3F)C2)C1`, the cytotoxicity at 10 µM was 5.58%.
Next, `Cc1ccc(C(=O)N2CCC3(CCN(Cc4ccccn4)C3=O)C2)cn1` (stereo unspecified): -145%.
Regarding `O=C(c1cnccn1)N1CCN(Cc2ccncc2)c2ncccc2C1`, the cytotoxicity at 10 µM was -2.72%.
Next, `O=C(N[C@@H]1CN(Cc2ccsc2)[C@@H]2CCCO[C@@H]21)C1CC1`: -5.47%; `O=C(NCc1ccco1)[C@@]12CCO[C@@H]1CCN(CCN1CCCC1)C2`: -3.47%; `Cc1c(Cc2ccccc2)c(O)nc2nc(N3CCOCC3)nn12`: 9.76%.
Then `Cc1cc(-c2cc(N)c(=O)n(CC(=O)N3CCCC(C)C3)n2)c(C)o1` (stereo unspecified), with 4.62%; and `CCS(=O)(=O)N1CCC(c2nc(C)c(C)c(N3CCCC3)n2)CC1`, with 1.27%; and `O=C(N1CCCC1)N1CCN(c2ccc(Cl)nn2)C(=O)C1`, with 7.33%.
Then `O=C(O)c1sccc1Oc1ccc(NC(=O)C2CC2)cc1`, with -4.77%; and `CCC1CCCN(S(=O)(=O)c2cnn(C)c2)C1` (stereo unspecified), with 12.9%.
For the compound `CC(OCC1CC1)C(=O)NCc1cccc(CN2CCN(C)CC2)c1` (stereo unspecified), the cytotoxicity at 10 µM was determined as 0.193%.
Next, `CC(C#N)NS(=O)(=O)c1cccc(C(C)C)c1` (stereo unspecified): 0.846%.
Then `CS(=O)(=O)CCNC(=O)Nc1sc2ccccc2c1Cl`, with 41.7%; and `CCN(CC1CCOC1)C(=O)CCc1nc(C(C)(C)C)no1` (stereo unspecified), with -1.26%; and `Cc1nc(CC(=O)NCCNc2nccc(C(F)(F)F)n2)cs1`, with 14.3%.
Next, `CCc1c(NCc2ccc(F)cc2)cnn1CC(C)C`: 3.66%; `Cc1nsc(N2CCN(CC(=O)N(C3CC3)C(C)C3CC3)CC2)n1` (stereo unspecified): -12.4%; `O=C(CCc1cccs1)Nc1ccnn1C1CCS(=O)(=O)C1` (stereo unspecified): -19.8%.
As for `COC(C)C(=O)NS(=O)(=O)c1cccc2cc(C)cnc12` (stereo unspecified), the cytotoxicity at 10 µM is -6.55%.
Then `CC1CCCN(Cc2ccc(CNC(=O)NCc3ccncc3)cc2)C1` (stereo unspecified), with 4.64%.
On to `CS(=O)(=O)Cc1ccc(Cl)cc1NCc1cccc(F)c1F`, for which the cytotoxicity at 10 µM turned out to be 9.2%.
Next, `CCOCCCNC(=O)c1cc(Br)c2c(c1)OCCO2`: -2.21%; `COC(=O)CCSc1nncn1-c1ccc(OC)nc1`: -2.09%; `Cc1csc(CNC(=O)NCC(O)c2ccccc2)n1` (stereo unspecified): 2.26%.
In the case of `COc1ncccc1CNC(=O)CN1CCCCCC1=O`, the cytotoxicity at 10 µM was -10.4%.
Then `Cc1ccc(CCCC(=O)N(C)CCN2CCOCC2)cc1`, with -2.75%; and `N#CC1(NC(=O)CNCCn2cccn2)CCCCC1`, with -7.5%.
Take `Cc1ncc(CN(C)C(=O)Nc2ccc(CN3CCOC3=O)cc2)s1`: the cytotoxicity at 10 µM was -2.97%.
Regarding `O=S(=O)(NC(CO)Cc1c[nH]c2ccccc12)c1cncc(F)c1` (stereo unspecified), the cytotoxicity at 10 µM came to 12%.
Next, `Cc1ccc(NS(=O)(=O)c2cnn(-c3ccccc3)c2)c(C(=O)O)c1`: -3.11%; `CC(C)N(Cc1ccc(C#N)cc1)Cc1nnsc1Cl`: 12.6%; `COc1cc2c(cc1OC)S(=O)(=O)N(Cc1cccc(C)c1)C2=O`: 5.98%.
Next, `CCOc1cc(CNC(=O)c2cc(-c3ccccn3)no2)ccn1`: 1.63%.
Next, `Cc1nc(C2CCCC2)sc1C(N)=O`: -5.03%.
With `Cc1cn2nc(N3CCCC3C(=O)N3CCOCC3)sc2n1` (stereo unspecified), the cytotoxicity at 10 µM is -3%.
Turning to `CC(C)c1cc(CNC(=O)Nc2cc(F)cc(N3CCCC3)c2)on1`, the cytotoxicity at 10 µM is 1.57%.
Next, `c1ccc(Cn2cccn2)c(CNCc2cnc(N3CCCC3)nc2)c1`: -5.34%; `CC(Cn1cccn1)NC(=O)N(C)Cc1cnn(C)c1` (stereo unspecified): -5.17%; `CCN(C(=O)c1cc(C)oc1C)C1CC1`: -5.89%.
Then `O=C(CN(CC1CCC1)CC(F)(F)F)N1CCOCC1`, with -13.1%.
With `CC(=O)NC1(C(=O)N(C)Cc2c(C)noc2C)CCCCC1`, the cytotoxicity at 10 µM came to 14.4%.
Then `Cc1ccc(-c2n[nH]cc2CNCC2CCc3nnc(C)n3C2)cc1` (stereo unspecified), with -8.35%; and `Cn1cc(N2CCC(Nc3ccc4nccnc4n3)C2=O)cn1` (stereo unspecified), with -2.47%.
`N#Cc1ccc(F)c(CNC(=O)NCCC(=O)NC2CCCC2)c1`: the cytotoxicity at 10 µM was -5.95%.
Next, `CN(C)CCN(Cc1cccc(C(F)(F)F)c1)C(=O)c1cc[nH]n1`: 1.39%; `COc1cc(N2CCC3(CC2)CN(C)C(=O)CO3)ncn1`: 6.5%; `CC(C)NC(=O)C1CN(C(=O)N2CCCC2)CC12CCOCC2` (stereo unspecified): 1.08%.
Next, `CC(O)c1cccc(N2CCC3(CCC(=O)N(CC(N)=O)C3)CC2)n1` (stereo unspecified): -2.55%; `O=C(c1ccc(Cn2cnnn2)cc1)N1CC[C@H](CO)[C@H](O)C1`: 0.529%; `CN1CCCN(C[C@@H]2CN(C(=O)N3CCOCC3)C[C@@H]2CO)CC1`: -7.43%.
As to `CCn1nc(C)c(CCNC(=O)c2cccc(NCC(=O)O)c2)c1C`, the cytotoxicity at 10 µM amounted to 15.2%.
Then `Cc1nc2ncccn2c1C(=O)N1CCc2[nH]cnc2C1`, with 7.94%.
Regarding `CN(C)C[C@@H]1CN(C2CCN(c3ccccc3Cl)CC2)C[C@@H]1CO`, the cytotoxicity at 10 µM was -10.1%.
Then `Cc1ocnc1C(=O)N1CCCC1c1ccc(C(=O)N2CCSCC2)s1` (stereo unspecified), with -5.37%.
Next, `O=C(c1ccc(-c2cccc3c2CCNC3)o1)N1CCCCC1`: 3.67%.
Then `COc1cc(-c2nc(CN(CCO)CCO)c(C)o2)ccc1F`, with -10.2%; and `c1cc(CN2CCCC2)cc(-n2ccnc2-c2ccncc2)c1`, with -1.37%; and `Cc1ccccc1C(C(=O)NCCS(C)(=O)=O)N(C)C` (stereo unspecified), with 11.2%.
`O=C(N[C@@H]1CCN(C(=O)c2ccc(F)cc2Cl)C[C@H]1O)c1ccccn1`: the cytotoxicity at 10 µM was -0.0395%.
Consider `O=S(=O)(NCc1ccccc1)NCc1nc(-c2ccncc2)n[nH]1`, for which the cytotoxicity at 10 µM came to 14.3%.
Next, `CC(C)CN1CCCC1c1ccc(C(=O)Nc2cc[nH]n2)s1` (stereo unspecified): 10.3%.
Next, `COCCN(Cc1cnn(C)c1)C(=O)C1COc2c(cccc2OC)C1` (stereo unspecified): -11.9%.
Then `O=C(NCc1ccoc1)c1ccc(C2CCCN2CC2CCOCC2)s1` (stereo unspecified), with 6.7%.
As for `CC(C)c1nc(C(=O)N2CCCC(N)CC2)cs1` (stereo unspecified), the cytotoxicity at 10 µM was -2.56%.
Turning to `CCN(C)C[C@@H]1CN(Cc2cccc(O)c2)C[C@@H]1CO`, the cytotoxicity at 10 µM was -1.13%.
In the case of `CCc1nc(C)c(-c2nccn2CC2CCN(C3CCCC3)CC2)[nH]1`, the cytotoxicity at 10 µM was determined as 3.98%.
Next, `Nc1nc2c(c(N3CCC(CN4CCCC4=O)CC3)n1)CCNCC2`: -3.95%; `COCCNc1nc2c(c(NCC3CCOC3)n1)CCNCC2` (stereo unspecified): -2.85%.
Then `CCN(Cc1ccc(S(C)(=O)=O)cc1)Cc1nc(COC)no1`, with -10.8%; and `O=C(C1CC(=O)N(C2CCCC2)C1)N1CCN(CCn2cccc2)CC1` (stereo unspecified), with 12.8%.
Then `CCc1nc(C2CCCN2CC(=O)Nc2cc(C)on2)no1` (stereo unspecified), with -3.08%; and `CCc1nnc(CN2CCCCC2Cn2nc(C)nc2C)o1` (stereo unspecified), with -2.4%.
Take `CC1CCN(CCNC(=O)C(C)n2cncn2)CC1` (stereo unspecified): the cytotoxicity at 10 µM was -9.12%.
Take `Cc1ccoc1C(=O)NC1CCN(CC(=O)N(C)c2ccccc2)CC1`: the cytotoxicity at 10 µM is -2.93%.
Then `CC(c1nc(C(C)(C)C)no1)N1CCN(Cc2ccco2)CC1` (stereo unspecified), with -5.02%; and `CN(C)c1cc(C(=O)N2CCCC2c2cnn(C)c2)ccn1` (stereo unspecified), with -1.39%; and `CCc1nnc2n1CCN(CC(O)c1ccc3c(c1)OCCO3)C2` (stereo unspecified), with -7.3%.
Then `O=C(c1cccnc1N1CCCCC1)N1CCCC(n2ccnc2)C1` (stereo unspecified), with -14.4%.
Then `CCN(C(=O)CN(C)C(c1cccc(F)c1)c1ccccn1)C1CC1` (stereo unspecified), with -8.65%.
As to `Cn1cc(C2CCCN2C(=O)CCCOc2ccc(F)cc2F)cn1` (stereo unspecified), the cytotoxicity at 10 µM was -7.54%.
As to `CC(=O)NC1CCCN(C(=O)NCc2cccnc2N(C)C)C1` (stereo unspecified), the cytotoxicity at 10 µM is -1.97%.
On to `Cc1nc(C)n(CC2CN(c3ncnc4[nH]ccc34)CCO2)n1` (stereo unspecified), for which the cytotoxicity at 10 µM was 0.433%.
Next, `CC(C)c1nc(C2CCCN(C(=O)c3ccc4nccn4c3)C2)no1` (stereo unspecified): -0.0722%; `Cc1cc(C(=O)N2CCC3(C2)CN(c2cccnc2)C(=O)CN3C)[nH]n1` (stereo unspecified): 5.2%.
Then `COc1ccc(CN2C[C@H]3CN(Cc4ccncc4)C(=O)[C@H]3C2)cc1`, with 4.35%.
Then `CSc1nccc(N2C[C@H]3CC[C@@H](C2)N(CC2CCC2)C3=O)n1`, with 1.88%; and `O=C(c1ccncc1F)N1C[C@@H]2CC[C@H]1CN(Cc1cccnc1)C2`, with 3.01%; and `CC1CCCN(S(=O)(=O)NCCNC(=O)c2ncccc2O)C1` (stereo unspecified), with 3.07%.

The record behind these values is ChEMBL document CHEMBL4513216, “Probing the Open Global Health Chemical Diversity Library for Multistage-Active Starting Points for Next-Generation Antimalarials” (ACS Infect Dis, 2020).
